Data taken from ChEMBL document CHEMBL1146454, “Antifungal 3-butylisocoumarins from Asteraceae-Anthemideae” (J Nat Prod, 2004).
≈ marks a conversion by molar mass, not a printed value. Calls of active or inactive are those of the source. No cut-off for these calls is given here.

Key:
Pyricularia grisea = experiment: Antifungal activity against Pyricularia grisea assessed as inhibition of germ-tube development by microdilution method; assay type: functional, organism-based
Method in brief: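 Pyricularia grisea isolate from infected rice leaves (Thailand), tested in 4% malt extract broth by microdilution. Stock in acetone/malt extract emulsified with 0.2% Tween 80, diluted 2-fold; final range 200–0.78 μg/mL. Inoculum 10⁴ CFU conidia per well. Incubated 16 h at room temperature, stopped with lactophenol blue. Germ-tube size measured by pixel counts of 10 conidia per well. EC50/EC90 by probit; MIC is the first concentration giving total inhibition.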

Cladosporium herbarum = experiment: Antifungal activity against Cladosporium herbarum assessed as inhibition zone in mycelial layer assessed per spot by TLC bioautography assay; assay type: functional
Method in brief: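 TLC bioautography with Cladosporium herbarum strain VIAM-MA1511 as the mycelial layer. Compounds were applied as a dilution series from 100 to 25 μg/spot, and plates were held 3 days. The MIC was the first amount in the series that gave a homogeneous inhibition zone in the mycelial layer.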

Row | Structure (SMILES) | EC50 (Pyricularia grisea) [µg/mL] | EC90 (Pyricularia grisea) [µg/mL] | MIC (Pyricularia grisea) [µg/mL] | MIC (Cladosporium herbarum) [µg] | Activity (Cladosporium herbarum) | Activity (Pyricularia grisea)
1 | COc1cc(O)c2c(c1)C[C@@H](C)OC2=O | 47 (≈ 226 µM) | 106 (≈ 509 µM) | 200 (≈ 961 µM) | 25 | – | –
2 | C[C@@H](O)/C=C/c1cc2ccccc2c(=O)o1 | 140 (≈ 647 µM) | 292 (≈ 1350 µM) | > 200 | 100 | – | –
3 | CC(C)CC(=O)OCC#CCc1cc2ccccc2c(=O)o1 [CAPILLARIN ISOVALERATE] | 5 (≈ 16.8 µM) | 13 (≈ 43.6 µM) | 25 (≈ 83.8 µM) | – | inactive | –
4 | CC[C@H]1O[C@@H]1c1cc2ccccc2c(=O)o1 (racemic) | – | – | – | 50 | – | inactive
5 | CC[C@H](Cc1cc2ccccc2c(=O)o1)OC | – | – | – | >100 | – | inactive
6 | CC(=O)/C=C/c1cc2ccccc2c(=O)o1 | 5 (≈ 23.3 µM) | 21 (≈ 98 µM) | 25 (≈ 117 µM) | <25 | – | –
7 | CCC(Br)C(Br)c1cc2ccccc2c(=O)o1 (centres undefined) | – | – | – | 100 | – | –
8 | O=c1occc2ccccc12 [ISOCOUMARIN] | 83 (≈ 568 µM) | – | > 200 | – | – | –
9 | CCCC(Br)(Br)c1cc2ccccc2c(=O)o1 | 22 (≈ 61.1 µM) | – | > 200 | 50 | – | –
10 | C=C/C=C/c1cc2ccccc2c(=O)o1 | 14 (≈ 70.6 µM) | 45 (≈ 227 µM) | 50 (≈ 252 µM) | 25 | – | –
11 | CC/C=C(\Br)c1cc2ccccc2c(=O)o1 | 2 (≈ 7.17 µM) | 9 (≈ 32.2 µM) | 12 (≈ 43 µM) | <25 | – | –
12 | CCCC(O)c1cc2ccccc2c(=O)o1 (centres undefined) | 37 (≈ 170 µM) | 83 (≈ 380 µM) | 100 (≈ 458 µM) | 100 | – | –
13 | CC/C=C/c1cc2cccc(O)c2c(=O)o1 | 4 (≈ 18.5 µM) | 19 (≈ 87.9 µM) | 25 (≈ 116 µM) | >100 | – | –
14 | CO/N=C(/C(=O)OC)c1ccccc1COc1ccccc1C [KRESOXIM-METHYL] | 0.003 (≈ 0.00957 µM) | – | > 200 | – | – | –
15 | COC1=CC(=O)C[C@@H](C)[C@]12Oc1c(Cl)c(OC)cc(OC)c1C2=O [GRISEOFULVIN] | 4 (≈ 11.3 µM) | – | > 200 | – | – | –
16 | CCCCc1cc2ccccc2c(=O)o1 [DIHYDROARTEMIDIN] | 10 (≈ 49.4 µM) | 40 (≈ 198 µM) | 50 (≈ 247 µM) | 100 | – | –
17 | CN(CC[C@H](N)CC(=O)N[C@H]1C=C[C@H](n2ccc(N)nc2=O)O[C@@H]1C(=O)O)C(=N)N [BLASTICIDIN_S] | 13 (≈ 30.8 µM) | – | > 200 | – | – | –
18 | CC(O)C#Cc1cc2ccccc2c(=O)o1 (centres undefined) | 0.9 (≈ 4.2 µM) | – | 50 (≈ 233 µM) | 100 | – | –
19 | CC/C=C/c1cc2c(O)cccc2c(=O)o1 [ARTEMIDINOL] | 12 (≈ 55.5 µM) | 32 (≈ 148 µM) | 50 (≈ 231 µM) | >100 | – | –
20 | CC[C@@H](O)[C@H](O)c1cc2ccccc2c(=O)o1 (relative stereo) | – | – | – | – | – | inactive
21 | CC#CCc1cc2ccccc2c(=O)o1 [CAPILLARIN] | 37 (≈ 187 µM) | 92 (≈ 464 µM) | 100 (≈ 504 µM) | – | inactive | –
22 | CC[C@H](O)[C@H](O)c1cc2ccccc2c(=O)o1 (relative stereo) | – | – | – | – | – | inactive
23 | CCC#Cc1cc2ccccc2c(=O)o1 [CORFIN] | 3 (≈ 15.1 µM) | 99 (≈ 499 µM) | 100 (≈ 504 µM) | >100 | – | –
24 | CC#CCc1cc2cccc(O)c2c(=O)o1 | 2 (≈ 9.34 µM) | 102 (≈ 476 µM) | 100 (≈ 467 µM) | – | inactive | –
25 | CCCC(Br)c1cc2ccccc2c(=O)o1 (centres undefined) | 35 (≈ 124 µM) | 96 (≈ 341 µM) | 100 (≈ 356 µM) | 25 | – | –
26 | CC[C@H](O)Cc1cc2ccccc2c(=O)o1 | 25 (≈ 115 µM) | – | > 200 | 100 | – | –
27 | CC/C=C/c1cc2ccccc2c(=O)o1 | 11 (≈ 54.9 µM) | 19 (≈ 94.9 µM) | 25 (≈ 125 µM) | 100 | – | –
28 | CCCCNC(=O)n1c(NC(=O)OC)nc2ccccc21 [BENOMYL] | 0.06 (≈ 0.207 µM) | – | 200 (≈ 689 µM) | <25 | – | –
29 | CC[C@@H]1O[C@H]1c1cc2ccccc2c(=O)o1 | 93 (≈ 430 µM) | – | > 200 | 25 | – | –
30 | CC(=O)OC(C)/C=C/c1cc2ccccc2c(=O)o1 (centres undefined) | 8 (≈ 31 µM) | 30 (≈ 116 µM) | 50 (≈ 194 µM) | 50 | – | –
